Source: ChEMBL document CHEMBL1126562, “(1-Butyl-4-piperidinyl)methyl 8-amino-7-chloro-1,4-benzodioxane-5-carboxylate hydrochloride: a highly potent and selective 5-HT4 receptor antagonist derived from metoclopramide” (J Med Chem, 1993)

What was measured:
[1] = biological target: 5-hydroxytryptamine receptor 4 (Cavia porcellus, UniProt O70528); assay: Inhibition of 5-HT-evoked 5-HT4 receptor-mediated contractions in the guinea pig distal colon longitudinal muscle myenteric plexus (LMMP); format: functional
[2] = biological target: 5-hydroxytryptamine receptor 1E (Homo sapiens, UniProt P28566); assay: Tested for binding affinity towards cloned human 5-hydroxytryptamine 1E receptor using [3H]5-HT as radioligand
How it was run: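 Radioligand binding on the cloned human 5-HT1E receptor, labelled with [³H]-5-HT.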

[3] = biological target: T1, 5-hydroxytryptamine receptor 1A (Mus musculus, UniProt Q64264); assay: Tested against 5-hydroxytryptamine 1A receptor
T1 sequence (Q64264 whole entry): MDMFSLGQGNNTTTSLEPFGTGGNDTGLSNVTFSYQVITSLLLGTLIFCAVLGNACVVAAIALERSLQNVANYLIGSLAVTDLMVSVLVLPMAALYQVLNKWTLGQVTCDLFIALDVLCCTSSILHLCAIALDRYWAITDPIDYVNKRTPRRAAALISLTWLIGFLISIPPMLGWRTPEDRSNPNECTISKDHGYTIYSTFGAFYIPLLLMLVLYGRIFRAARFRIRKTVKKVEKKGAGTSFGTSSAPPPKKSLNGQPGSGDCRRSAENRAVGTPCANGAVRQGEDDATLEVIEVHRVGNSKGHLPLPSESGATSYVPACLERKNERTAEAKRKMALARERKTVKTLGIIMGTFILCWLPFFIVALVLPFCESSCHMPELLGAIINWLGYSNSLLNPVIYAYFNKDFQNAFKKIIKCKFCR

[4] = biological target: 5-hydroxytryptamine receptor 2A (Homo sapiens, UniProt P28223); assay: Tested against 5-hydroxytryptamine 2A receptor
[5] = biological target: 5-hydroxytryptamine receptor 1D (Homo sapiens, UniProt P28221); assay: Tested against 5-hydroxytryptamine 1D receptor
[6] = biological target: Serotonin 3 (5-HT3) receptor; assay: Tested against 5-hydroxytryptamine 3 receptor in experiment 1; format: protein-complex assay
[7] = biological target: Serotonin 3 (5-HT3) receptor; assay: Tested against 5-hydroxytryptamine 3 receptor in experiment 2; format: protein-complex assay
[8] = biological target: T2, 5-hydroxytryptamine receptor 2C (Homo sapiens, UniProt P28335); assay: Tested agains t5-hydroxytryptamine 2C receptor in experiment 1
T2 sequence (P28335 whole entry): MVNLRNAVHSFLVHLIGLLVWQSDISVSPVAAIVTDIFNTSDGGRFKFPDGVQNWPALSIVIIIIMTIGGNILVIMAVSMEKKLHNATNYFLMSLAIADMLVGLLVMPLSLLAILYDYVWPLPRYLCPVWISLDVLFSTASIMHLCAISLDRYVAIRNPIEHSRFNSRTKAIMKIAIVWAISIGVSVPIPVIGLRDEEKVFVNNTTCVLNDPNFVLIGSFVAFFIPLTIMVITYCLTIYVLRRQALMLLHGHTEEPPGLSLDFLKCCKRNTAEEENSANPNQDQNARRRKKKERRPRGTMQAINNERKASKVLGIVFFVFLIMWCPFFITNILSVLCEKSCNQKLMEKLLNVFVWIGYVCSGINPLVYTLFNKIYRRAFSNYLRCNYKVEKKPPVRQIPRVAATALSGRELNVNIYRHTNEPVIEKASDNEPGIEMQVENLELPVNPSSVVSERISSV

[9] = biological target: T2, 5-hydroxytryptamine receptor 2C; assay: Tested against 5-hydroxytryptamine 2C receptor in experiment 2
[10] = Partition coefficient (logP); format: physicochemical; details: octanol/water
[11] = Concentration-dependent rightward shift of the 5-HT curve yielding an apparent pA2; format: ADME
[12] = Acid dissociation constant was determined; format: ADME
[13] = biological target: T3, Alpha-2A adrenergic receptor (Homo sapiens, UniProt P08913); assay: Tested against adrenergic alpha-2 receptor
T3 sequence (P08913 whole entry): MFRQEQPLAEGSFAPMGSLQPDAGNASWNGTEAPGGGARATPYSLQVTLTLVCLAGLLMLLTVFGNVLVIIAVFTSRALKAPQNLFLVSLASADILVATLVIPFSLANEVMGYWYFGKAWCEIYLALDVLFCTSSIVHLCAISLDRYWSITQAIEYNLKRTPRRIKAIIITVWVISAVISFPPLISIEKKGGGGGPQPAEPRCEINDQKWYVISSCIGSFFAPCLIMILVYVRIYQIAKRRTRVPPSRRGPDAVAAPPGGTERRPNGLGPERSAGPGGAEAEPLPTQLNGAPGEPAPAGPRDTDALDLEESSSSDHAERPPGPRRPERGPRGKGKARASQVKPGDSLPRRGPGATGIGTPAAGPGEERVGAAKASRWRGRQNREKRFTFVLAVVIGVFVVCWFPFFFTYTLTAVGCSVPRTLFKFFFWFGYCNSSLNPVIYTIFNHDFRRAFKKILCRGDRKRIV

[14] = biological target: T4, Alpha-1D adrenergic receptor (Rattus norvegicus, UniProt P23944); assay: Tested against adrenergic alpha-1 receptor radiolabeled with [3H]7-methoxyprazosin
T4 sequence (P23944 whole entry): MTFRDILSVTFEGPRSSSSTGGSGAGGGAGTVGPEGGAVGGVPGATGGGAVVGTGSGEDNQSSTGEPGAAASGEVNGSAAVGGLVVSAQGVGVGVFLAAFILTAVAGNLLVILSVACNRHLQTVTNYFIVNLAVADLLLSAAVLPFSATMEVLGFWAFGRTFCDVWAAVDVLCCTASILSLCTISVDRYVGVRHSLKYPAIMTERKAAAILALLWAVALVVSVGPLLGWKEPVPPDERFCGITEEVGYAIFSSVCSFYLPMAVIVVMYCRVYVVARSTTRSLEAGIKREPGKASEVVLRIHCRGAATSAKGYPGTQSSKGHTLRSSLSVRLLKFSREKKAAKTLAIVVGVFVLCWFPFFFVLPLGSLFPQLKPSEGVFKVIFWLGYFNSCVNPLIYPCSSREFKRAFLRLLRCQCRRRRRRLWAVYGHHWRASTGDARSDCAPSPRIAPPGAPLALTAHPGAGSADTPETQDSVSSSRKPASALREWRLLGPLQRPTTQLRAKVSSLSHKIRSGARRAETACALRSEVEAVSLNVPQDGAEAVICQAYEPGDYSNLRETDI
How it was run: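 α1-Adrenoceptor binding, radiolabelled with [³H]-7-methoxyprazosin.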

[15] = biological target: Beta-2 adrenergic receptor (Homo sapiens, UniProt P07550); assay: Tested against Beta-2 adrenergic receptor
[16] = biological target: D(1A) dopamine receptor (Mus musculus, UniProt Q61616); assay: Tested against dopamine receptor D1
[17] = biological target: D(3) dopamine receptor (Homo sapiens, UniProt P35462); assay: Tested against dopamine receptor D3 using cloned human receptor expressed in CHO cells radiolabeled with [125I]iodosulpiride; format: cell-based
How it was run: (§1)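 Competition binding on cloned human D2 or D3 receptors expressed in CHO cells, radiolabelled with [¹²⁵I]iodosulpride.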

[18] = biological target: D(2) dopamine receptor (Homo sapiens, UniProt P14416); assay: Tested against dopamine receptor D2 using cloned human receptor expressed in CHO cells radiolabeled with [125I]iodosulpiride; format: cell-based; how it was run: as §1
[19] = biological target: Beta-1 adrenergic receptor (Homo sapiens, UniProt P08588); assay: Tested against Beta-1 adrenergic receptor
Sequence of Beta-1 adrenergic receptor (P08588 whole entry): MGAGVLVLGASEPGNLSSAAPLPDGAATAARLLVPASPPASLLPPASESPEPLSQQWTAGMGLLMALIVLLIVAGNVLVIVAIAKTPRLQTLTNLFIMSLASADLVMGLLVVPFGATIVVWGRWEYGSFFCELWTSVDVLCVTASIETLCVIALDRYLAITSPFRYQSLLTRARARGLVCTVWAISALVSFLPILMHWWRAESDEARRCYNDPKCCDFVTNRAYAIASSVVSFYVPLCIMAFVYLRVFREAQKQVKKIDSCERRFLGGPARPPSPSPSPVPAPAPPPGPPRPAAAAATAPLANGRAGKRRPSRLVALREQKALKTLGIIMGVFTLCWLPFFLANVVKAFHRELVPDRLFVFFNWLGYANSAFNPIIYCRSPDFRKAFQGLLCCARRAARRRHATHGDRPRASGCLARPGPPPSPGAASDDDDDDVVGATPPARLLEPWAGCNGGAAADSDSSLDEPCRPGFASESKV

Sequence of 5-hydroxytryptamine receptor 4 (O70528 whole entry): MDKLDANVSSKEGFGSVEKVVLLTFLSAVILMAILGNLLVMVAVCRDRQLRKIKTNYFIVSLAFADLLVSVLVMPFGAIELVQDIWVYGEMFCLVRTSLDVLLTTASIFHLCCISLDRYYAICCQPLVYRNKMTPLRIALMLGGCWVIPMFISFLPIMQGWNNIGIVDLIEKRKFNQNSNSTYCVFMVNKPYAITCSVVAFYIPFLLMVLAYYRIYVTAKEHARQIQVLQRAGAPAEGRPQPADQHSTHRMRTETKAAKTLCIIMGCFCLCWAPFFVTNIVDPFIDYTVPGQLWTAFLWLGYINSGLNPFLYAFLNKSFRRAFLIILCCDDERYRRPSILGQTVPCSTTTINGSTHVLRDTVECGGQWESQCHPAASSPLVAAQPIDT
Sequence of 5-hydroxytryptamine receptor 2A (P28223 whole entry): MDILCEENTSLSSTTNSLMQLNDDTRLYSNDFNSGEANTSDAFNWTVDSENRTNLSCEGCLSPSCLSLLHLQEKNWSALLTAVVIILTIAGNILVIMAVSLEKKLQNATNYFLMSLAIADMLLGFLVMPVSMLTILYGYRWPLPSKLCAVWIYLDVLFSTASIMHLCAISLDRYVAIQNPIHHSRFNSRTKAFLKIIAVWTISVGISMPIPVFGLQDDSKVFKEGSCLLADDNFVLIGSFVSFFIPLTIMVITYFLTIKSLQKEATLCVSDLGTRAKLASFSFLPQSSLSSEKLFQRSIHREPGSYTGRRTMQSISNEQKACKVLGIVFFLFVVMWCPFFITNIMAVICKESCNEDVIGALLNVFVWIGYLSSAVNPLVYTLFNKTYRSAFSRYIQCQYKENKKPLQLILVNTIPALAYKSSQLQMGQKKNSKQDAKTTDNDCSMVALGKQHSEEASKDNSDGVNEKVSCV
Sequence of Beta-2 adrenergic receptor (P07550 whole entry): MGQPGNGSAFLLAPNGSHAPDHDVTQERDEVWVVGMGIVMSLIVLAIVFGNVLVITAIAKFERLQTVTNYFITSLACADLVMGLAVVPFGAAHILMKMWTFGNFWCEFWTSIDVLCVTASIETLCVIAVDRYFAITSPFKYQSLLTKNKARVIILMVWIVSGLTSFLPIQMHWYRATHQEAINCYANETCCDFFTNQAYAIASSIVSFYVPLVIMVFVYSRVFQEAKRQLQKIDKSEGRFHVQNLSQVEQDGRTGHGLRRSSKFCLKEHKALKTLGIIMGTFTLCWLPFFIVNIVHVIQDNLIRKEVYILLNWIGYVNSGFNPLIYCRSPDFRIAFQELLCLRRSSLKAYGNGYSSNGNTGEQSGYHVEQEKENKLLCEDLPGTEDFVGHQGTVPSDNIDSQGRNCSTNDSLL
Sequence of 5-hydroxytryptamine receptor 1E (P28566 whole entry): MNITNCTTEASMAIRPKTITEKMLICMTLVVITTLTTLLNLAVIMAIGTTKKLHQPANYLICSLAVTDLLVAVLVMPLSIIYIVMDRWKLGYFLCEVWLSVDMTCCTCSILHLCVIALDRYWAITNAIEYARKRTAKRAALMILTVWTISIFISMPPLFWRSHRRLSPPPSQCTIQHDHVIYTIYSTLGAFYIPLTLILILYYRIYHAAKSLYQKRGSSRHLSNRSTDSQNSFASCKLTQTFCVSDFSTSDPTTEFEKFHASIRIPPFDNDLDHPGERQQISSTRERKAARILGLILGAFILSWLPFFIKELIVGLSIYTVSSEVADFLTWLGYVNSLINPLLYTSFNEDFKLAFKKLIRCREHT
Sequence of 5-hydroxytryptamine receptor 1D (P28221 whole entry): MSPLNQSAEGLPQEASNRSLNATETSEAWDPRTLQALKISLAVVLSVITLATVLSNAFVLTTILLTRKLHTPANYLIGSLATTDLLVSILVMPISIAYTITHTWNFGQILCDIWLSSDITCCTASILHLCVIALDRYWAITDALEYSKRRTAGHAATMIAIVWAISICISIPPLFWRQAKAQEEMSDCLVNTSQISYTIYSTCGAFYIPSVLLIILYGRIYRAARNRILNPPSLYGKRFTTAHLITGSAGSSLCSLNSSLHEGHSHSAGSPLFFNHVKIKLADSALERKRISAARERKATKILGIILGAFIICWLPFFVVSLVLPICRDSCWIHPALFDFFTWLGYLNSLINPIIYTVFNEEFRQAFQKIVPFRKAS
Sequence of D(2) dopamine receptor (P14416 whole entry): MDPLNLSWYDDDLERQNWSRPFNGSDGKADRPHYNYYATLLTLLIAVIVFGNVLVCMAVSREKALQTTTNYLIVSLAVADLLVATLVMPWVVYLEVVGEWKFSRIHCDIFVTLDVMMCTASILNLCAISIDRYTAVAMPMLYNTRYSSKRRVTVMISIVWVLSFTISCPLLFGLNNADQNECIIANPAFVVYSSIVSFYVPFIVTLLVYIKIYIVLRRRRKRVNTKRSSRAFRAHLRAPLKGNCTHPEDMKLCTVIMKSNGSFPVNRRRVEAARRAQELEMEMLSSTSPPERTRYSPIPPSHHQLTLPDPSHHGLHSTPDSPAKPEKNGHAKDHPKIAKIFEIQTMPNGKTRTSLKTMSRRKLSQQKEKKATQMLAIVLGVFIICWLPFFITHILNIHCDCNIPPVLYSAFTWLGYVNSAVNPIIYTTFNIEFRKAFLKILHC
Sequence of D(3) dopamine receptor (P35462 whole entry): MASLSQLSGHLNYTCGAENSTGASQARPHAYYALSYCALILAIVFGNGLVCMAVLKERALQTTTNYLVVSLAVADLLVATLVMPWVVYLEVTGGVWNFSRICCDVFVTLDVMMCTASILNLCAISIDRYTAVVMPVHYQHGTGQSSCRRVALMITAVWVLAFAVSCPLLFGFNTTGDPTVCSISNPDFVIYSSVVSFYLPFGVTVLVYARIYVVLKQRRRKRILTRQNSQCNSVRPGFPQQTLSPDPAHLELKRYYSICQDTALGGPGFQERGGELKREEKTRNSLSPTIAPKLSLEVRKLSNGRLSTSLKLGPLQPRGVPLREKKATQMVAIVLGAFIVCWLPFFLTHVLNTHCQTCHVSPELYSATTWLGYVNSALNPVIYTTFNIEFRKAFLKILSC
Sequence of D(1A) dopamine receptor (Q61616 whole entry): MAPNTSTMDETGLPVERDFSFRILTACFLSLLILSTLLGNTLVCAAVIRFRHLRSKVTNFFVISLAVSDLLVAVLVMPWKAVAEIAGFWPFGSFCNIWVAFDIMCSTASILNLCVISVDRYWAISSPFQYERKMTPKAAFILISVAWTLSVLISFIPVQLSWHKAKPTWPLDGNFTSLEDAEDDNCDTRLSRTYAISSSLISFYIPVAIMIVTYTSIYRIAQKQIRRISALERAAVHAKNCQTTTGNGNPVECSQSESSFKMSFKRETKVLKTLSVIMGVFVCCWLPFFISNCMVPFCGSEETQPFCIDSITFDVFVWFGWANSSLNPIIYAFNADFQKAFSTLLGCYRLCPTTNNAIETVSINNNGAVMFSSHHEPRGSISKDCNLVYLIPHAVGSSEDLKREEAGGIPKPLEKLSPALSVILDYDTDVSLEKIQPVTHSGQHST

## CCCCN1CCC(COC(=O)c2cccc3c2OCCO3)CC1
[1]
  IC50: 6.31 nM

## CCCCN1CCC(COC(=O)c2cccc3c2OCCCO3)CC1
[1]
  IC50: 50.1 nM

## CCCCN1CCC(CNC(=O)c2cc(Cl)c(N)cc2OC)CC1
[1]
  IC50: 10 nM

## CCCCN1CCC(COC(=O)c2cccc3c2OCO3)CC1
[1]
  IC50: 63.1 nM

## CCN(CC)CCOC(=O)c1cc(Cl)c(N)cc1OC
[1]
  IC50: 251 nM

## CCCCN1CCC(COC(=O)c2cc(Cl)c(N)cc2OC)CC1
[1]
  IC50: 1 nM

## CCCCN1CCC(COC(=O)c2cc(Cl)c(N)c3c2OCCO3)CC1
[2]
  Ki: > 10000 nM
[3]
  Ki: > 1000 nM
[4]
  Ki: > 1000 nM
[5]
  Ki: > 10000 nM
[6]
  Log Ki: -6.6
[7]
  Log Ki: -6.7
[8]
  Ki: 126 nM
[9]
  Ki: 79.4 nM
[10]
  logP: 4.86
[11]
  pA2: 10.8
[12]
  pKa: 10.4
[13]
  Ki: > 1000 nM
[14]
  Ki: > 1000 nM
[15]
  Ki: > 1000 nM
[16]
  Ki: > 1000 nM
[17]
  Ki: > 1000 nM
[18]
  Ki: > 10000 nM
[1]
  IC50: 0.1 nM
[19]
  Ki: > 1000 nM

## CN1[C@@H]2CC[C@H]1C[C@@H](OC(=O)c1c[nH]c3ccccc13)C2 [TROPISETRON]
[1]
  IC50: 3160 nM
